Assay results: ChEMBL document CHEMBL1150169, “Fatty acid synthase inhibitors from plants: isolation, structure elucidation, and SAR studies” (J Nat Prod, 2002)
In brackets after ≈: the same amount, converted by molar mass.

Columns and labels:
Candida albicans = test: Antifungal activity against Candida albicans ATCC 90028; assay type: functional, organism-based
Cryptococcus neoformans = test: Antifungal activity against Cryptococcus neoformans ATCC 90113; assay type: functional, organism-based
[1] = Inhibition of Saccharomyces cerevisiae fatty acid synthase
Summary of the method: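 Yeast FAS semipurified by 50% ammonium sulfate precipitation of lysate (pH 6.6 phosphate, EDTA, DTT, protease inhibitors), dialyzed, and diluted to 250 mOD/min/mL. Samples preincubated with enzyme 30 min at room temperature, then mixed 1:1 with mix of 1 mM malonyl CoA and NADPH, 40 µM acetyl CoA, and 2 mM DTT. A340 read kinetically; rate over initial 2 min. IC50 from dose-response curves.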

| IC50 (Candida albicans) | IC50 (Cryptococcus neoformans) | IC50 [1] | Compound |
| --- | --- | --- | --- |
| > 50 µg/mL | > 50 µg/mL | > 50 µg/mL | CC1(C)CC[C@]2(C(=O)O[C@@H]3O[C@H](CO)[C@@H](O)[C@H](O)[C@H]3O)CC[C@]3(C)C(=CC[C@@H]4[C@@]5(C)C[C@@H](O)[C@H](O)[C@@](C)(CO)[C@@H]5[C@H](O)C[C@]43C)[C@@H]2C1 [CHEBULOSIDE II] |
| > 50 µg/mL | > 50 µg/mL | > 50 µg/mL | COc1cc(O)c(C(=O)CCc2ccc(O)cc2)c(O)c1 [ASEBOGENIN] |
| > 50 µg/mL | > 50 µg/mL | > 50 µg/mL | O=c1c(O)c(-c2ccc(O)c(O)c2)oc2cc(O)ccc12 [FISETIN] |

| Compound | IC50 (Candida albicans) | IC50 (Cryptococcus neoformans) | IC50 [1] |
| --- | --- | --- | --- |
| O=c1cc(-c2ccc(O)c(O)c2)oc2cc(O)cc(O)c12 [LUTEOLIN] | > 50 µg/mL | > 50 µg/mL | 9 µg/mL (≈ 31.4 µM) |
